MrgX1 PAM: human MrgX1 positive allosteric modulation, primary screen. MrgX1-HEK293, Fluo-4 calcium flux, FDSS; hits give high values. B-score at 10 µM. hit rate 0.63% among 310,000. AID 588675;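 active = plate-corrected calcium response at least 3 library SD above typical, normal starting fluorescence, not activating the receptor alone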;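 note: compound read alongside a low EC10 to EC30 dose of BAM8-22 agonist; peak minus trough fluorescence over baseline measured at the second addition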
RGS4 act: potentiators or activators of RGS4; HEK293 M3R/inducible RGS4, carbachol calcium flux Fluo4; hits give low values; B-score at 10 µM; hit rate 0.92% among 310,000; AID 463111;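 active = B-score of the integrated calcium signal more than 4 SD below the library mean, with starting fluorescence not abnormally high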;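 note: negative B-score means reduced calcium response which marks RGS4 activation or potentiation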
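System: HEK293 FlpIn-TREx cells, stable M3R, doxycycline-inducible RGS4. Timing: overnight RGS4 induction, 30 min dye load 37 °C, 20 min compound RT. Also added: carbachol, ECmax concentration. Measured by: Fluo4 fluorescence kinetic imaging of calcium. Evaluation: integrated calcium ratio converted to B score.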
MrgX1 agonist: activates human MrgX1 receptor signaling | Q96LB2 | MrgX1-HEK293 cells, Fluo-4 calcium fluorescence, agonist mode; hits give high values | B-score at 10 µM | hit rate 0.44% among 310,000 | AID 588627;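 active = calcium response B-score plate-corrected fluorescence ratio at least 3 library SD, with starting fluorescence B-score inside 5 SD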
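Material: MrgX1-expressing HEK293 cells; input: 15,000 cells per well; doses: test compound given as first of three sequential additions; schedule: overnight plating before 1 h dye loading; technique: Fluo-4 NW calcium-flux fluorescence, kinetic read; evaluation: baseline-normalised fluorescence change ratio, B-scored; control set: plate-wise positive and negative controls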
MrgX1 antagonist: antagonists of human MrgX1 receptor. B-score at 10 µM. hit rate 1.3% among 310,000. AID 588676. Q96LB2. MRGX1-HEK293 calcium flux, Fluo-4, BAM8-22 antagonism; hits give low values;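 active = calcium-response B-score plate-corrected more than 3 library SD below zero, starting fluorescence within 5 deviations, no agonist response on first addition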;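 note: peak minus trough fluorescence over baseline after final BAM8-22 challenge near maximal dose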
RGS4 block: inhibitors of human RGS4. B-score at 10 µM. AID 463165. P49798. hit rate 0.45% among 310,000. HEK293 M3R/RGS4 inducible, Fluo-4 calcium flux; hits give high values; triggered by carbachol at its EC20;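 active = B-score, a plate-corrected calcium signal, over three deviations above library mean, with baseline fluorescence within five deviations of library mean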;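 note: RGS4 expression induced by doxycycline in cells with stable M3 receptor; B-score is computed from the integrated fluorescence ratio over baseline after carbachol; higher B-score means a larger calcium signal and so more RGS4 inhibition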
Target sequence (P49798 whole entry, looked up): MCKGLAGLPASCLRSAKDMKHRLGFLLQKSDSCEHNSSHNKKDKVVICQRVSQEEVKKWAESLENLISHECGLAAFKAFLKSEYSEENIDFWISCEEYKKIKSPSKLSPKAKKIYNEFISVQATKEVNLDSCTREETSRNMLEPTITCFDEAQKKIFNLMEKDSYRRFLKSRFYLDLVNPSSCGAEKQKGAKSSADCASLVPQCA
* hit, by the source's call; i = inactive; . = no result shown. In the library only some 3.5% were active in any assay of this set; here they are far more common.

SMILES	MrgX1 PAM	RGS4 act	MrgX1 agonist	MrgX1 antagonist	RGS4 block
COc1ccccc1NC(=O)CSc1nc(N)c(C#N)cc1C#N	i	i	i	i	i
COc1ccc(NC(=O)COc2ccccc2C(=O)NCC(c2ccccc2)N(C)C)cc1Cl (stereo unspecified)	i	-9.4*	i	i	i
CCOC(=O)C1=C(C)N=c2s/c(=C/c3ccc(OCC(=O)O)cc3)c(=O)n2C1c1ccc(OC)cc1OC (stereo unspecified)	i	i	i	i	i
Cc1ccc(C)c(N2CCN(C(=O)Cn3c(=O)oc4cc(S(=O)(=O)N5CCCC5)ccc43)CC2)c1	i	i	i	i	i
O=C(Nc1ccc(C(O)(C(F)(F)F)C(F)(F)F)cc1)c1ccc(Cl)c([N+](=O)[O-])c1	i	-8.8*	i	i	i
O=C1/C(=C\c2cc(Br)cc(Br)c2O)SC(=S)N1Cc1ccccc1	i	i	i	-6.1*	i
O=C(c1ccc([N+](=O)[O-])cc1)N(Cc1ccc(Cl)cc1)N1C(=O)CCCC1=O	i	i	54*	i	i
C#CCOCCOCCOCCNc1nc(N2CCN(C(=O)CCCCCCCCCCNC(=O)[C@@H](CCSC)n3cc(CCO)nn3)CC2)nc(N2CCN(C(=O)CCCCCCCCCCNC(=O)[C@H]([C@@H](C)CC)n3cc(CCCCCN)nn3)CC2)n1	15*	.	i	i	.
COc1ccc2nc(NC(=O)/C=C/c3ccc4c(c3)OCO4)sc2c1	i	i	i	-6.3*	i
N/C(=N\N=C\c1cccs1)SC1CC(=O)N(c2ccc(Br)cc2)C1=O (stereo unspecified)	i	i	i	i	i
O=C(NNC(=O)c1cc(Cl)ccc1O)c1ccc(NS(=O)(=O)c2cccs2)cc1	i	i	i	i	i
Cc1ccc(-c2cc(C(=O)Nc3ccccn3)c3ccccc3n2)o1	i	i	i	-5.1*	i
Cc1ccc(N)c(C(O)(C(F)(F)F)C(F)(F)F)c1	i	i	i	i	i
Cc1ccc(CNc2nc(-c3cccnc3)nc3ccccc23)cc1	i	i	i	i	i
Cn1nc(C(F)(F)F)c(-c2ccc(F)cc2)c1NC(=O)Nc1ccc(F)cc1	i	i	i	-5.4*	i
CSc1ccc(/C=C(/NC(=O)c2ccco2)C(=O)N2CCOCC2)cc1	i	i	i	i	i
O=C(O)Cc1ccc(NC(=O)Nc2ccc3c(c2)OCO3)cc1	i	i	i	i	i
O=[n+]1cc(-c2ccc(Br)cc2)n([O-])c2c1CCC2	i	i	i	-4.6*	i
Cc1n[nH]c(C)c1CCN(C)Cc1cn(C)nc1-c1ccccc1F	i	i	i	i	i
Cc1cc(O)c(C(C)C)cc1N=Nc1ccccc1C(=O)O	i	i	i	i	i
Cc1ccc(C(=O)N[C@H](C(=O)N2CCN(c3ccccc3F)CC2)C(C)C)cc1	i	i	i	i	i
O=[N+]([O-])c1cc(C(F)(F)F)ccc1NCCOc1ccccc1	9.1*	i	i	i	i
O=C(/C=C/c1cccnc1)c1ccc(NC(=O)c2cccc(Br)c2)cc1	7.1*	i	i	i	i
COc1ccc(CCN2C(=O)N[C@@H](C(C)C)C2=O)cc1	i	i	i	i	i
Cn1c(-c2c(N)n(CCc3ccccc3)c3nc4ccccc4nc23)nc2ccccc21	i	i	29*	i	i
SMILES	MrgX1 PAM	RGS4 act	MrgX1 agonist	MrgX1 antagonist	RGS4 block
Cc1ccc(OCC(=O)Nc2c3c(nn2C(C)(C)C)CS(=O)(=O)C3)cc1	i	i	i	i	i
On1c2c(c3c4nonc4ccc31)CCCC2	i	i	27*	i	i
CCN(CC)c1ccc(/C=N/N=C(N)N)c(O)c1	7.8*	i	i	-5.5*	i
O=C(Nc1ccc(F)cc1)N1CCN(C(=O)C2CCCO2)CC1 (stereo unspecified)	i	i	i	i	i
CC(=O)NC(CC(=O)N1CCCC1)c1ccccc1 (stereo unspecified)	i	i	i	-5.3*	i
Cc1ccc(NC(=O)C2CCCN(S(=O)(=O)c3ccc4[nH]c(=O)ccc4c3)C2)cc1C (stereo unspecified)	i	i	i	i	i

Bioassay records (PubChem)
